Test results from the RNAGym collection of RNA variant scans (doi:10.1126/science.aae0568).
Fewer inactive variants are shown than the library holds.

B1: tRNA (parent)
chain: GUUCCGUUGGCGUAAUGGUAACGCGUCUCCCUCCUAAGGAGAAGACUGCGGGUUCGAGUCCCGUACGGAACG

Variants of: B1
Assay: yeast fitness relative to wild type (ratio to wild type); higher = fitter; tRNA-Arg(CCU), competitive growth, 37 C, YPD
In short: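 Genotype frequency changes were the basis for Darwinian fitness relative to wild type. The frequencies came from 100-nucleotide paired-end sequencing of gene amplicons from the start population and each end population of pooled yeast strains with tRNA-Arg(CCU) gene variants at the native locus. Competition ran in YPD at 37°C for 24 hours in six replicates, genotypes needed ≥ 100 starting reads, and estimates < 0.5 were set to 0.5.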

Variant | yeast fitness
C62U A65U G68C | 0.602
A37C C55G | 0.607
G10C G23A | 0.57
C5G A15U G56A A70G | ≤ 0.5
C5G G10A A37C G56A | 0.567
A15C A57G | 0.812
U8C C22G C27U C49U U64C | ≤ 0.5
U2C C33U A42G G44C | ≤ 0.5
A15G U16A A45U | 0.642
C4A C66U | 0.862
C5A C24G C31G | 0.555
G12A A14U A21U U32G A37G A45G C55A | ≤ 0.5
U2G A40C A65G C66G | ≤ 0.5
A21C G23A G52C A57C | ≤ 0.5
U19A C66G | 0.686
U2G G12A U13A G25C U28A C33A G63C U64C | ≤ 0.5
U19G C49U | 0.859
G23A C31G A45C G52C | ≤ 0.5
C4U A20U U47G G58A C62A | ≤ 0.5
C27U G67A A69U | 0.692
U2A G41C G50C C62G C66G | ≤ 0.5

Variant | yeast fitness
U16A G50C C66G | ≤ 0.5
G48A C60G | 0.583
C5G G10A C22U A37C G56A | ≤ 0.5
C11G G12C U54A C60A A69C | 0.557
A15G G18U | 0.75
G18A G68C | 0.662
C22G C30G U59A | ≤ 0.5
A37G U54C | 0.674
C34U G44C U47G | 0.659
C22G A57U | 0.619
G10A C31U G44C A69U | ≤ 0.5
U2A C5U C66U | 0.661
A43U U53A | 0.666
U16C A70U | 0.902
C5U C22G A40G | 0.741
G6C C55G | 0.695
G6A A14G C33A G39C | ≤ 0.5
U13A C24U U35A A43C G50C | ≤ 0.5
C29G U35C G38C A57G | ≤ 0.5
G17C G25C C30U A65C | ≤ 0.5
C4G C5U | 0.751

Variant | yeast fitness
C24G C33G A36C A37C A42C A65U | ≤ 0.5
U32C A43C G52A C55U C60A | ≤ 0.5
C22U A37U C49A C62U | 0.598
G6A A45G | 0.928
G12A U13G U19C A21G C49U G52A U59G | 0.525
G12C U28A | 1.04
A15U A21C G23C C55A U64A A65C G67A | ≤ 0.5
G44C G67C | 0.823
U3C C11A C27G C33A A43C C46A C62A C66U | ≤ 0.5
C11A U26A U54A | ≤ 0.5
C4U C11G C24A A36U A43C | 0.55
C5U C11U C24A C55A A65G | ≤ 0.5
C29G C46U G56A | ≤ 0.5
C27A G58A C66G | 0.512
U3A U7G C29G C49U | ≤ 0.5
C22U G67C | 0.822
U13G U28G | 0.59
G12A A40C C66U | 0.532
A37C C61G | 0.584
G12C C33U C46G U54A | ≤ 0.5
G41A C60G G63A A65G | 0.529

Variant | yeast fitness
C4A C29U C30G C49U | ≤ 0.5
C30A U47C G67U | ≤ 0.5
A21G A43U G58C U59C | 0.67
C11G G25A C62U | ≤ 0.5
A21C C24A C49U | ≤ 0.5
U2G C46U | 1.01
C11U U16A C55A | ≤ 0.5
U13A U53A C61U | ≤ 0.5
C4U G50A G67A | 0.553
C4U G50A G67C | 0.578
G10C C30G C49G | ≤ 0.5
C5U C27A A42U | 0.642
G9A A57C | 0.591
A15U C24U C27U C49U | ≤ 0.5
C27A C34U A42C U53G C66U | 0.536
A15U G39C A42C A65C | ≤ 0.5
U3G G50C | 0.699
A14G A15G U32A | ≤ 0.5
A14G C31U A42G C62U A69C | ≤ 0.5
A14C G25C C66U | 0.531
C5A G39A C60U C62A | 0.557
